Source: ChEMBL document CHEMBL4152308, “Synthesis and biological evaluation of novel 2-oxo-1,2-dihydroquinoline-4-carboxamide derivatives for the treatment of esophageal squamous cell carcinoma” (Eur J Med Chem, 2018)
pIC50: −log10 of the molar value. Activity calls are given as the source filed them. The rule behind the calls is not given here.

Experiments:
[1] = system: SK-OV-3; experiment: Antiproliferative activity against human SKOV3 cells after 72 hrs by MTT assay; assay type: functional, cell-based; settings: SK-OV-3, 72 h
Method in brief: (§1)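 Cells grown as monolayers at 37 °C, 5% CO2, mycoplasma-checked, in exponential phase. Cells seeded in 96-well plates, 24 h attachment, then compound added for 72 h. MTT 0.3 mg/mL for 3 h at 37 °C, DMSO solubilization, absorbance at 570 nm. Inhibition = (1 − A/C) × 100%. IC50 from log(concentration) vs % inhibition plot; triplicate wells, SD from ≥3 independent experiments.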

[2] = system: KYSE-410; experiment: Inhibition of autophagy in human KYSE410 cells assessed as decrease in bafilomycin-induced LC3B level at 10 uM treated at 1 hr post proteasome inhibitor MG132 treatment measured after 24 hrs by Western blot analysis; assay type: functional, cell-based
Method in brief: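 KYSE410 cells pretreated 1 h with 10 µM MG132 (proteasome inhibitor), then compound at 10 µM for 24 h. Lysis in RIPA with protease inhibitors, BCA quantification, equal protein on 15% SDS-PAGE, PVDF transfer. Anti-LC3B overnight at 4 °C, anti-rabbit secondary, GAPDH as loading reference.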

[3] = system: KYSE-70 cell line; experiment: Antiproliferative activity against human KYSE-70 cells after 72 hrs by MTT assay; assay type: functional, cell-based; settings: KYSE-70, 72 h; method in brief: as §1
[4] = system: MIA PaCa-2; experiment: Inhibition of autophagy in human MIAPaCa2 cells assessed as decrease in bafilomycin-induced LC3B level at 1 to 10 uM after 24 hrs by Western blot analysis; assay type: functional, cell-based
Method in brief: (§2)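 Cells treated 24 h at indicated concentrations, with bafilomycin for induced-LC3B readouts. Lysis in RIPA with protease inhibitors, BCA protein assay, samples heated 5 min at 100 °C. Equal protein run on 15% SDS-PAGE, transferred to PVDF. Anti-LC3B primary overnight at 4 °C, GAPDH as loading control, anti-rabbit secondary, TBST washes.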

[5] = system: KYSE-410; experiment: Inhibition of autophagy in human KYSE410 cells assessed as decrease in bafilomycin-induced LC3B level after 24 hrs by Western blot analysis; assay type: functional, cell-based; method in brief: as §2
[6] = system: KYSE-410; experiment: Inhibition of autophagy in human KYSE410 cells assessed as decrease in bafilomycin-induced LC3B level at 1 to 10 uM after 24 hrs by Western blot analysis; assay type: functional, cell-based; method in brief: as §2
[7] = system: KYSE-410; experiment: Cell cycle arrest in human KYSE410 cells assessed as accumulation at G2 phase at 1 uM after 24 to 48 hrs by propidium iodide staining based flow cytometry (reference value: 12.2%); assay type: functional
[8] = system: KYSE-410; experiment: Cell cycle arrest in human KYSE410 cells assessed as accumulation at G1 phase at 5 uM after 24 to 48 hrs by propidium iodide staining based flow cytometry (reference value: 65.4%); assay type: functional
[9] = system: KYSE-70 cell line; experiment: Inhibition of colony formation in human KYSE-70 cells at >3 uM after 7 days by crystal violet staining based assay; assay type: functional, cell-based
Method in brief: (§3)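 Seeding at 250 cells/well in 96-well plates, attached 24 h, then serial compound dilutions added at 37 °C. Culture continued 7 days until colonies formed. Colonies washed, stained with 2% crystal violet for 1 h, then rinsed thoroughly with water.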

[10] = system: KYSE-410; experiment: Antiproliferative activity against human KYSE410 cells after 72 hrs by MTT assay; assay type: functional, cell-based; settings: KYSE-410, 72 h; method in brief: as §1
[11] = system: KYSE-410; experiment: Inhibition of colony formation in human KYSE410 cells at >3 uM after 7 days by crystal violet staining based assay; assay type: functional, cell-based; method in brief: as §3
[12] = system: KYSE-410; experiment: Cell cycle arrest in human KYSE410 cells assessed as accumulation at G2 phase at 5 uM after 24 to 48 hrs by propidium iodide staining based flow cytometry (reference value: 12.2%); assay type: functional
[13] = system: KYSE-410; experiment: Cell cycle arrest in human KYSE410 cells assessed as accumulation at S phase at 1 uM after 24 to 48 hrs by propidium iodide staining based flow cytometry (reference value: 22.3%); assay type: functional
[14] = system: MIA PaCa-2; experiment: Antiproliferative activity against human MIAPaCa2 cells after 72 hrs by MTT assay; assay type: functional, cell-based; settings: MIA PaCa-2, 72 h; method in brief: as §1
[15] = system: KYSE-410; experiment: Cell cycle arrest in human KYSE410 cells assessed as accumulation at S phase at 5 uM after 24 to 48 hrs by propidium iodide staining based flow cytometry (reference value: 22.3%); assay type: functional
[16] = system: KYSE-410; experiment: Cell cycle arrest in human KYSE410 cells assessed as accumulation at G1 phase at 1 uM after 24 to 48 hrs by propidium iodide staining based flow cytometry (reference value: 65.4%); assay type: functional
[17] = system: OVCAR-8; experiment: Antiproliferative activity against human OVCAR8 cells after 72 hrs by MTT assay; assay type: functional, cell-based; settings: OVCAR-8, 72 h; method in brief: as §1

- pIC50 [1]: 4.97
- pIC50 [14]: 5.11
- pIC50 [17]: 4.92
SMILES: O=C(Nc1cc(F)cc(F)c1)c1cc(=O)[nH]c2cc(Br)ccc12
- inhibition [2]: inactive
- pIC50 [3]: 4.97
- inhibition [4]: Active
- inhibition [5]: Dose-dependent effect
- inhibition [6]: Active
- Activity [7]: 14.6%
- Activity [8]: 57.2%
- inhibition [9]: Active
- pIC50 [10]: 4.95
- inhibition [11]: Active
- Activity [12]: 19.8%
- Activity [13]: 21.2%
- Activity [15]: 23%
- Activity [16]: 64.2%
